Tests used:
[1] = system: A-431; assay: Cytotoxicity against EGFR overexpressing human A431 after 12 hrs by cyquant DNA dye-based fluorescence method; assay type: functional, cell-based; conditions: A-431, 12 h
[2] = target: T1, Vascular endothelial growth factor receptor 2 (Homo sapiens, UniProt P35968); assay: Inhibition of VEGFR2 tyrosine kinase activity in VEGF-stimulated human U251 cells after 60 mins by ELISA; assay type: cell-based, U-251
[3] = target: Epidermal growth factor receptor (Homo sapiens, UniProt P00533); assay: Inhibition of EGFR tyrosine kinase activity in EGF-stimulated human A431 cells after 60 mins by ELISA; assay type: cell-based, A-431
Sequence of Epidermal growth factor receptor (P00533 whole entry): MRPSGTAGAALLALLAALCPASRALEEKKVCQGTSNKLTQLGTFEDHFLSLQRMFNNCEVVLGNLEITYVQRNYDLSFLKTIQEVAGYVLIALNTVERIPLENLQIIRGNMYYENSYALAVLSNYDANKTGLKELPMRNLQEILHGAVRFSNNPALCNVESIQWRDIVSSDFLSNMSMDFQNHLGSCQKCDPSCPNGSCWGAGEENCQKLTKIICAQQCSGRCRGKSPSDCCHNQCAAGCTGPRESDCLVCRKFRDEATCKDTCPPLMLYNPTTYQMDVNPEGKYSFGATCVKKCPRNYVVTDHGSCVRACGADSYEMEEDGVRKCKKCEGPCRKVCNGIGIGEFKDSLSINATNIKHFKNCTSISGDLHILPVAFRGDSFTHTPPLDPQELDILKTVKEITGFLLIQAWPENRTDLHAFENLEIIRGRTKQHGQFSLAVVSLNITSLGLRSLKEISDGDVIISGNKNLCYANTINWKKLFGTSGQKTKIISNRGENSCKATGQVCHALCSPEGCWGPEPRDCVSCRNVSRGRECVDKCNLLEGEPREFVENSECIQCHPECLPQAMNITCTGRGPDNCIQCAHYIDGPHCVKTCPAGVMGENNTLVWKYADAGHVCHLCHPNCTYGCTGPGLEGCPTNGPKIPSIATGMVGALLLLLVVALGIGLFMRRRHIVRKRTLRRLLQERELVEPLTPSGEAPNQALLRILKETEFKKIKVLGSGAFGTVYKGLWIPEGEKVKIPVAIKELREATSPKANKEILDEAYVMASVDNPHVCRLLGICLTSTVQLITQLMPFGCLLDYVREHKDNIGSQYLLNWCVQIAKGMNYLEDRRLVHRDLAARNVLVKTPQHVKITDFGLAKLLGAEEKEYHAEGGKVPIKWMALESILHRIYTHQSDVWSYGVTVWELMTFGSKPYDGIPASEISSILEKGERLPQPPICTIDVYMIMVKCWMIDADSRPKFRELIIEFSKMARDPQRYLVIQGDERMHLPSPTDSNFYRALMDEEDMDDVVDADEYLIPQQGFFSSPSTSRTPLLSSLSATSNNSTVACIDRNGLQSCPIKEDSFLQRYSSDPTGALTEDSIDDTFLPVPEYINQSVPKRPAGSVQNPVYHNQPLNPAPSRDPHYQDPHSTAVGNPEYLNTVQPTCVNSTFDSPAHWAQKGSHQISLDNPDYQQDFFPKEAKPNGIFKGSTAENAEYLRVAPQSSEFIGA

[4] = target: Vascular endothelial growth factor receptor 1 (Homo sapiens, UniProt P17948); assay: Inhibition of VEGFR1 tyrosine kinase activity in VEGF-stimulated human A498 cells after 60 mins by ELISA; assay type: cell-based
Sequence of Vascular endothelial growth factor receptor 1 (P17948 whole entry): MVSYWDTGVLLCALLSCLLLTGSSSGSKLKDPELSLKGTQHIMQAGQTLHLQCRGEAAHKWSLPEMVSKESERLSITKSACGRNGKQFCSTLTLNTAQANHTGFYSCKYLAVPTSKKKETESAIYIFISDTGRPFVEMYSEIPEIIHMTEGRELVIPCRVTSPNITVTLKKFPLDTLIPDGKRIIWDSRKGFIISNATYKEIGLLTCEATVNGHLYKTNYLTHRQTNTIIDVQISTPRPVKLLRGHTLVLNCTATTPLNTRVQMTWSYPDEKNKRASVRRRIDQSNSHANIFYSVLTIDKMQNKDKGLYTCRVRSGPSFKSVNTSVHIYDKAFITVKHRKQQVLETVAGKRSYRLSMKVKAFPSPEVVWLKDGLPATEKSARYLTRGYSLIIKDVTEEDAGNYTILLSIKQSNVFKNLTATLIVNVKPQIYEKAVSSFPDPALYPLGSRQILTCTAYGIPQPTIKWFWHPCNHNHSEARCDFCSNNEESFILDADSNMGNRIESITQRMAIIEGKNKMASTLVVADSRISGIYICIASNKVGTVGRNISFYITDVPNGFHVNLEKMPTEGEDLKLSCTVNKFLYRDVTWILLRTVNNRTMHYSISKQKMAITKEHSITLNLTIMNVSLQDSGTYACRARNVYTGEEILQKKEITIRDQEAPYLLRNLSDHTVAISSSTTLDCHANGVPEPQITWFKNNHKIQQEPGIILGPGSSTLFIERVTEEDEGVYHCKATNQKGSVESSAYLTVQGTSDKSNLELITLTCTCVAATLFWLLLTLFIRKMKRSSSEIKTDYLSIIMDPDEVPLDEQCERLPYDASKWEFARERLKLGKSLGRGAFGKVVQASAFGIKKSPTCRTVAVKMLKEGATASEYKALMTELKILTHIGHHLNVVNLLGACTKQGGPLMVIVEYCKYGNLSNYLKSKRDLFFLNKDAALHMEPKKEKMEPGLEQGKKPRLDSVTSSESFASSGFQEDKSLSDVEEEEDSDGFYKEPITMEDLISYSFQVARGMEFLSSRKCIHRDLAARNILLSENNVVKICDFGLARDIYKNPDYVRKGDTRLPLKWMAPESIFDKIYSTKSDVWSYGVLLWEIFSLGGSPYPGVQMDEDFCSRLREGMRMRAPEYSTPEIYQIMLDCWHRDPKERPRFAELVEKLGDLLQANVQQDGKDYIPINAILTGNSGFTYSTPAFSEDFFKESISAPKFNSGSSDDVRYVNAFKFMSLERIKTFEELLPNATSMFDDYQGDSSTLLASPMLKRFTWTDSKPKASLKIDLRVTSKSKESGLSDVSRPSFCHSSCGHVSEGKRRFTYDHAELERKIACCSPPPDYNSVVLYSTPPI
How it was run: (§1)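 Lysed in ice-cold TBS/0.05% triton with protease and phosphatase inhibitors, heat/ethanol-fixed. Total phosphotyrosine read by HRP anti-phosphotyrosine with luminol chemiluminescence.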

[5] = target: Platelet-derived growth factor receptor beta (Homo sapiens, UniProt P09619); assay: Inhibition of PDGFRbeta tyrosine kinase activity in PDGF-BB-stimulated human SF-539 cells after 60 mins by ELISA; assay type: cell-based; how it was run: as §1
Sequence of Platelet-derived growth factor receptor beta (P09619 whole entry): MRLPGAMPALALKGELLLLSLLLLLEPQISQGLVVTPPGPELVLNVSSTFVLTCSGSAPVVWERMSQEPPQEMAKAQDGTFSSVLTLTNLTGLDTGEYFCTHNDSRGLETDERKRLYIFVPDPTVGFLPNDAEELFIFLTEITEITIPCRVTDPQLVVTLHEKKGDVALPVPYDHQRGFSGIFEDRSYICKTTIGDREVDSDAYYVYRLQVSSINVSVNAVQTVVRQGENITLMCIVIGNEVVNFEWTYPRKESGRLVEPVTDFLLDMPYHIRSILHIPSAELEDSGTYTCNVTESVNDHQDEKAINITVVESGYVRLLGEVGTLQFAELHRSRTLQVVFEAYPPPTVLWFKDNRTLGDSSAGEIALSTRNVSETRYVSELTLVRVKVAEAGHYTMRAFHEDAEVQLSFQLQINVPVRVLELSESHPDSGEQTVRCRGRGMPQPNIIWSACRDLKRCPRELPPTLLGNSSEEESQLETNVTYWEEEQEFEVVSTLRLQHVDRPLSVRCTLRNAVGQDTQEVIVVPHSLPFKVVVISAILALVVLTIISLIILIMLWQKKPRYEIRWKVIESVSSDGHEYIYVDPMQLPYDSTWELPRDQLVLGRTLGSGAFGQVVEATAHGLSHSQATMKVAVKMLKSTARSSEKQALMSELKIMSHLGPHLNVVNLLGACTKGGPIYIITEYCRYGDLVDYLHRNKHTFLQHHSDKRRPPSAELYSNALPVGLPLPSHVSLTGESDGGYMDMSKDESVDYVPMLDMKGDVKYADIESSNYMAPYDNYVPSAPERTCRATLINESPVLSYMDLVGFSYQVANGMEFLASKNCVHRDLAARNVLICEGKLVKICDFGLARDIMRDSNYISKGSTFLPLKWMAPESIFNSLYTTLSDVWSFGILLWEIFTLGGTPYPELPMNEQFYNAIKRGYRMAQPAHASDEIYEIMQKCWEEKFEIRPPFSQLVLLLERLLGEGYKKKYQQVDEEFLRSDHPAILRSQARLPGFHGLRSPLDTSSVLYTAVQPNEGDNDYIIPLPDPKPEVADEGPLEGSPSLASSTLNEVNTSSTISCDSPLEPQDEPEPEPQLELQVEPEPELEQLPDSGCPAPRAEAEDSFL

[6] = target: T1, Vascular endothelial growth factor receptor 2; assay: Ratio of semaxanib IC50 to compound IC50 for VEGFR2 tyrosine kinase activity in VEGF-stimulated human U251 cells; assay type: cell-based; conditions: U-251
How it was run: (§2)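 U251 cells, which naturally express high VEGFR-2, were grown to 60–75% confluence, kept 18 h serum-free, then pre-treated 60 min with 0.10–333 μM inhibitor before 100 ng/mL VEGF for 10 min. Total tyrosine phosphorylation was read by fixed-cell HRP-anti-phosphotyrosine ELISA with luminol luminescence, as % of growth factor alone.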

[7] = target: T1, Vascular endothelial growth factor receptor 2; assay: Ratio of Sunitinib IC50 to compound IC50 for VEGFR2 tyrosine kinase activity in VEGF-stimulated human U251 cells; assay type: cell-based; conditions: U-251; how it was run: as §2

T1 sequence (P35968 whole entry): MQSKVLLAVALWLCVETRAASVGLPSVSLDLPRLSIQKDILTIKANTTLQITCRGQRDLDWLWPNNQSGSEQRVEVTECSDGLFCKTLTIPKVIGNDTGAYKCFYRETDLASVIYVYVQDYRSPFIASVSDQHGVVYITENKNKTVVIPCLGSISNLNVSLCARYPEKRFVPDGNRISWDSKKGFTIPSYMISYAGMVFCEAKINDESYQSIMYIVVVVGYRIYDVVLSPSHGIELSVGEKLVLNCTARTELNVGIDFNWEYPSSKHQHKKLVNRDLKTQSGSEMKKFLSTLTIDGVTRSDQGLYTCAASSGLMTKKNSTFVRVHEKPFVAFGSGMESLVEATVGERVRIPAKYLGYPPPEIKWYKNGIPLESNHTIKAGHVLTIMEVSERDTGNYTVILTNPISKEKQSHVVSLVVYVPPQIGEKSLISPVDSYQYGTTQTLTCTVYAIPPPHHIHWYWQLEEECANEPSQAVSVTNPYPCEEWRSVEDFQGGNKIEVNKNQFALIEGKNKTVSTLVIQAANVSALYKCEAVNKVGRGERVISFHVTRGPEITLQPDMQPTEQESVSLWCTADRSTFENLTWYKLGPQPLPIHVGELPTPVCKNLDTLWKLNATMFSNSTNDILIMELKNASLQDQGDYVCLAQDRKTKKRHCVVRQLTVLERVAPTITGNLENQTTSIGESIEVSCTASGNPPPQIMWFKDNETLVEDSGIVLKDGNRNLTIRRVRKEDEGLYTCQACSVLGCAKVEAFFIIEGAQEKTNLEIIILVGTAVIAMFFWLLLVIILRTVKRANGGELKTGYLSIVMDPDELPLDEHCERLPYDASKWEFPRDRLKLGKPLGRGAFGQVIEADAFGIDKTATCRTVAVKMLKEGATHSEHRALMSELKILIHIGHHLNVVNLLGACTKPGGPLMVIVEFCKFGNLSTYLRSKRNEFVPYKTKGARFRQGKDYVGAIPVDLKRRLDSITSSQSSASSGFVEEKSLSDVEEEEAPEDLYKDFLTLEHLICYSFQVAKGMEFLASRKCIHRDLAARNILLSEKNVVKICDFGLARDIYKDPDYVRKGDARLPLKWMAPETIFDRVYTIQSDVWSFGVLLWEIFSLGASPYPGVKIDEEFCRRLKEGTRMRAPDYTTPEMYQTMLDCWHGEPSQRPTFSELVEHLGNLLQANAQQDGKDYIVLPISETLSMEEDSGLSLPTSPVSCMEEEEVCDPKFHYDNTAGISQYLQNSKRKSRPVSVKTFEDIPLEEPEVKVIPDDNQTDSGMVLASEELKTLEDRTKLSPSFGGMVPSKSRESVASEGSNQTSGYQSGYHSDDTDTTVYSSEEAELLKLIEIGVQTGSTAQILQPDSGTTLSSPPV

`Cc1ccccc1Cc1cc2c(Nc3ccc(Cl)cc3)nc(N)nc2[nH]1` was tested, and the IC50 [1] was 5.6 µM, the IC50 [2] was 45.4 µM and the IC50 [3] was 0.24 µM. The IC50 [4] was 45.9 µM and the IC50 [5] was over 300 µM.

`Nc1nc(Nc2ccc(Cl)cc2F)c2cc(Cc3cccc4ccccc34)[nH]c2n1` was tested, and the IC50 [1] was 46.7 µM, the Ratio IC50 [6] was 25 and the IC50 [2] was 0.48 µM. The IC50 [3] was over 200 µM, the IC50 [4] was over 200 µM and the IC50 [5] was 193 µM. It also gave a Ratio IC50 [7] of 39.

`Cc1ccccc1Cc1cc2c(Nc3ccc(Cl)cc3F)nc(N)nc2[nH]1` was tested, and the IC50 [1] was over 200 µM, the IC50 [2] was 29.8 µM and the IC50 [3] was over 200 µM. It also gave an IC50 [4] of 16 µM and an IC50 [5] of over 300 µM.

`COc1ccc(OC)c(Cc2cc3c(Nc4ccc(Cl)cc4)nc(N)nc3[nH]2)c1` gave an IC50 [1] of 5.8 µM, an IC50 [2] of 56.7 µM and an IC50 [3] of over 200 µM. It also gave an IC50 [4] of 15.2 µM and an IC50 [5] of 44.3 µM.

`Nc1nc(Nc2ccc(Cl)cc2)c2cc(Cc3cccc4ccccc34)[nH]c2n1` was tested, and the IC50 [2] was 32.1 µM and the IC50 [4] was over 200 µM.

`COc1ccc(OC)c(Cc2cc3c(Nc4cccc(Br)c4)nc(N)nc3[nH]2)c1` showed an IC50 [1] of over 50 µM and an IC50 [2] of 0.62 µM.

`COc1ccc(OC)c(Cc2cc3c(Nc4ccc(Cl)cc4F)nc(N)nc3[nH]2)c1` gave an IC50 [1] of 13.4 µM, a Ratio IC50 [6] of 120 and an IC50 [2] of 0.1 µM. For the same molecule, the IC50 [3] was 113 µM, the IC50 [4] was 186 µM and the IC50 [5] was 146 µM. For the same molecule, the Ratio IC50 [7] was 189.

From ChEMBL document CHEMBL1926631, “N⁴-Aryl-6-substitutedphenylmethyl-7H-pyrrolo[2,3-d]pyrimidine-2,4-diamines as receptor tyrosine kinase inhibitors” (Bioorg Med Chem, 2012)
